An excerpt weighted towards active compounds, which were near 5.6% of everything screened.
CHOP UPR activ: activators of apoptotic CHOP UPR arm, primary screen, cell-based, CHO-CHOP luciferase reporter, luminescence, uHTS; UPR activation; percent of tunicamycin response over DMSO baseline; activation, % at 10 µM; 330,000 compounds, 0.34% hits;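 active = at 10 µM dose, activation of 40% or more, normalized to positive control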;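 also: 100% = tunicamycin at 10 µg/mL and 0% = DMSO alone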
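Evaluation: % reporter activation, DMSO baseline versus tunicamycin full activation; System: CHO-CHOP luciferase reporter cell line; Input: 500 cells/well; Incubation: 6 h compound treatment, 37 °C; Measured by: Steady-Glo luciferase luminescence; Dosing: one dose, 10 µM in 0.5% DMSO; Buffer or medium: F12 medium, 10% FBS; Benchmarks: positive tunicamycin 10 µg/mL, negative DMSO alone.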
MPTP block: mitochondrial permeability transition pore inhibitors, primary screen, biochemical, isolated mouse mitochondria, absorbance. Ca2+ swelling absorbance, 30 min. inhibition, % at 10 µM. 360,000 compounds, 1.4% hits;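 active = inhibition of 50% or more, scaled per plate between neutral and stimulator controls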;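 also: 0% = DMSO wells given calcium and 100% = 1 mM EGTA wells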
aDG glyco up: activators of alpha-DG glycosylation, primary screen, uHTS, Pro5-aDG cells, AlphaScreen. alpha-DG glycosylation AlphaScreen (IIH6); 0% Pro5, 100% B10-LARGE cell signal. activation, % at 10 µM. 360,000 compounds, 0.22% hits. AID 624168, 2012;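 active = activation of at least 8% versus controls, or a plate z-score of at least 8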;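 also: Pro5 are CHO cells carrying HIG-tagged alpha-DG that lacks glycosylation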
XBP1 UPR activ: activators of adaptive XBP1 UPR arm, primary screen, cell-based, CHO-XBP1 luciferase reporter, luminescence, uHTS; IRE1-XBP1 UPR activation; percent of tunicamycin response, DMSO as zero; activation, % at 20 µM; 330,000 compounds, 0.33% hits; AID 463104, 2010;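 active = versus positive control, 20 µM dose yields 30% or more activation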;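 also: 100% = tunicamycin at 10 µg/mL and 0% = DMSO only wells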
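assay system = CHO-XBP1 luciferase reporter cells | amount = 1000 cells/well | buffer or medium = F12 plus 10% FBS | compound dosing = single point, 20 µM final compound, 1% DMSO | incubation = 16-18 h cell attachment at 37 °C, then 6 h compound exposure | detection = Steady-Glo luminescence read | controls = tunicamycin 10 µg/mL and vehicle-only wells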
CHOP inhibitor: inhibitors of CHOP promoter induction, primary screen, cell-based, unfolded protein response, luciferase reporter; 220,000 compounds, 3.8% hits; inhibition, % at 10 µM; AID 2732, 2010; CHO-K1 CHOP-promoter luciferase, tunicamycin-induced, 15-18 h;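 active = compounds that reduced the stress-induced luciferase reporter signal by more than about 70% of percent inhibition, limit read from the data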;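 also: 0% = tunicamycin plus vehicle and 100% = wells without tunicamycin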
NR3A LBD binder: binders of NR3A ligand-binding domain, primary screen, biophysical, differential scanning fluorimetry, uHTS; Glutamate receptor ionotropic, NMDA 3A (GRIN3A) ligand-binding domain; NR3A LBD differential scanning fluorimetry, Tm shift; 0% = protein alone, 100% = glycine-bound protein; Tm shift relative to glycine control, % at 25 µM; 340,000 compounds, 2.5% hits; AID 1259313, 2017;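 active = melting temperature shift of at least 10% of the positive control shift, at one fixed dose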
CHOP inh conf: retest of CHOP induction inhibitors, confirmation, cell-based; 2,100 compounds, 45% hits; shares compounds with CHOP inhibitor; inhibition, % at 10 µM; AID 504437, 2011; CHO-CHOP promoter luciferase reporter, tunicamycin-induced, luminescence;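 active = mean of three repeat readings of reporter signal inhibition above a set limit, cut at about 70% in these data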;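 also: 0% = tunicamycin plus vehicle and 100% = wells lacking tunicamycin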
* hit, by the source's call.

What do the screens show for `O=C(Cn1c2c(sc1=O)C1c3ccccc3OCC1CS2)Nc1ccc(Cl)c(Cl)c1` (stereo not given)?
MPTP block: 15; aDG glyco up: 0; CHOP inhibitor: 99*; NR3A LBD binder: 24*; CHOP inh conf: 35

How did CCOC(=O)[C@]12CCCC=C1N(Cc1ccc3c(c1)OCO3)C(=O)[C@H](CC(=O)N1CCCC1)C2 do in these assays?
MPTP block: 0; aDG glyco up: 0

What do the screens show for `O=C(Nc1cccc(Cl)c1)C1CCCN(S(=O)(=O)c2ccc(F)cc2)C1` (stereo not given)?
CHOP UPR activ: -2; MPTP block: -2; aDG glyco up: 0; XBP1 UPR activ: -2; CHOP inhibitor: 99*; NR3A LBD binder: -9; CHOP inh conf: 42

Results for C=CCN1C(=O)/C(=C/c2ccc(OC)cc2)S/C1=N/c1nccs1 ?
CHOP UPR activ: -1; MPTP block: 2; aDG glyco up: -1; XBP1 UPR activ: 3; CHOP inhibitor: 14; NR3A LBD binder: -4

How did COCCCNC(=O)c1cccn2c(=O)c3cc4ccccc4cc3nc12 do in these assays?
CHOP UPR activ: 7; MPTP block: -2; aDG glyco up: 0; XBP1 UPR activ: 3; CHOP inhibitor: 98*; NR3A LBD binder: 2; CHOP inh conf: 58

How did O=C1CC(c2ccccc2Cl)CC(O)=C1C=Nc1ccccc1 (stereo not given) do in these assays?
CHOP UPR activ: 37; MPTP block: 11; aDG glyco up: 0; XBP1 UPR activ: 24; CHOP inhibitor: 103*; NR3A LBD binder: 1; CHOP inh conf: 104*

What do the screens show for `CCCCN=c1scc(-c2ccc3c(c2)NC(=O)CO3)n1N=C1CCCC1`?
CHOP UPR activ: 0; MPTP block: 6; aDG glyco up: 1; XBP1 UPR activ: 0; CHOP inhibitor: 106*; NR3A LBD binder: -3; CHOP inh conf: 105*

How did Cc1nn2c(N)c(C#N)cnc2c1-c1ccc(Cl)cc1 do in these assays?
CHOP UPR activ: -1; MPTP block: -1; aDG glyco up: 0; XBP1 UPR activ: -2; CHOP inhibitor: 98*; NR3A LBD binder: 2; CHOP inh conf: -26

Results for Cc1nn(-c2ccccc2)c2c1C(c1ccc(F)cc1F)C(C#N)=C(N)O2 (stereo not given) ?
CHOP UPR activ: -1; MPTP block: 20; aDG glyco up: 0; XBP1 UPR activ: 6; CHOP inhibitor: 99*; NR3A LBD binder: -3; CHOP inh conf: 17

How did CCCCCCNC(=O)CC(c1ccccc1)c1cc(Br)ccc1O (stereo not given) do in these assays?
CHOP UPR activ: 1; MPTP block: 4; aDG glyco up: 1; XBP1 UPR activ: -3; CHOP inhibitor: 101*; NR3A LBD binder: 12*; CHOP inh conf: 112*

What do the screens show for `C[C@H]1CN=C(N(C)C)N1CCC1CCCCC1`?
CHOP UPR activ: -1; MPTP block: 2; aDG glyco up: 0; XBP1 UPR activ: -6; NR3A LBD binder: 4

How did O=[N+]([O-])c1ccc(O)c(/C=N/Nc2ccccn2)c1 do in these assays?
MPTP block: 4; aDG glyco up: 1; CHOP inhibitor: 105*; NR3A LBD binder: -6; CHOP inh conf: 11

What do the screens show for `O=C(O)c1cc2c([nH]c1=O)CCCC2`?
CHOP UPR activ: -1; MPTP block: 0; aDG glyco up: 0; XBP1 UPR activ: 2; NR3A LBD binder: -4

How did C=C(C)[C@@H]1CC[C@]2(C(=O)O)CC[C@]3(C)[C@H](CC[C@@H]4[C@@]5(C)CC[C@H](O)C(C)(C)[C@@H]5CC[C@]43C)[C@@H]12 do in these assays?
CHOP UPR activ: 1; MPTP block: 1; aDG glyco up: 0; XBP1 UPR activ: 12; CHOP inhibitor: 103*; NR3A LBD binder: 1; CHOP inh conf: 66

Results for O=C(NCC1CCCO1)c1cc2ccccc2cc1O (stereo not given) ?
CHOP UPR activ: 4; MPTP block: -1; aDG glyco up: 0; XBP1 UPR activ: -2; NR3A LBD binder: 1

How did CCN1C(=O)[C@H]2[C@@H](c3ccc(C)cc3)N[C@]3(CCCN(Cc4cccn4C)C3=O)[C@H]2C1=O do in these assays?
MPTP block: 0; aDG glyco up: 0

What do the screens show for `Cc1cc(-c2[nH]nc3c2C(c2ccc(Cl)cc2)C(C#N)=C(N)O3)c(C)s1` (stereo not given)?
CHOP UPR activ: -1; MPTP block: -12; aDG glyco up: 0; XBP1 UPR activ: -3; CHOP inhibitor: 103*; NR3A LBD binder: -8; CHOP inh conf: 104*

How did C/C(=N\OCc1cccc(C(=O)O)c1)c1ccc(Cl)cc1 do in these assays?
CHOP UPR activ: -8; MPTP block: 11; aDG glyco up: 0; XBP1 UPR activ: -9; CHOP inhibitor: 96*; NR3A LBD binder: -2; CHOP inh conf: 111*

What do the screens show for `Nc1cc(Cl)ccc1Oc1ccc(Cl)cc1`?
CHOP UPR activ: 1; MPTP block: 1; aDG glyco up: 0; XBP1 UPR activ: 1; CHOP inhibitor: 96*; NR3A LBD binder: 1; CHOP inh conf: 134*

How did C[C@H](O)[C@@H]1C(=O)N2CCc3ccc(N4CCN(C)CC4)cc3[C@@H]2C[C@@H]1N(C)C(=O)c1ccc(C#N)cc1 do in these assays?
MPTP block: -1; aDG glyco up: 0; NR3A LBD binder: 1

How did CCOc1ccccc1Oc1cn[nH]c1-c1ccc(O)cc1O do in these assays?
CHOP UPR activ: 0; MPTP block: 2; aDG glyco up: 2; XBP1 UPR activ: -6; NR3A LBD binder: 5

What do the screens show for `CCc1cc(-c2n[nH]c(C)c2Oc2ccc(C(C)C)cc2)c(O)cc1O`?
CHOP UPR activ: -2; MPTP block: 32; aDG glyco up: 0; XBP1 UPR activ: 0; CHOP inhibitor: 113*; NR3A LBD binder: 32*; CHOP inh conf: 114*

How did O=C(Nc1cccc(OC(F)(F)F)c1)C1Cc2c(-c3cccc(F)c3)ccnc2O1 (stereo not given) do in these assays?
MPTP block: 3; aDG glyco up: 0

Bioassay records (PubChem)
